Experimental data from ChEMBL document CHEMBL1124568, “2,4-Diamino-5-benzylpyrimidines as antibacterial agents. 13. Some alkenyl derivatives with high in vitro activity against anaerobic organisms” (J Med Chem, 1989).
≈ marks a conversion by molar mass, not a printed value.

Assays:
Clostridium perfringens = test: Ratio of antibacterial (Clostridium perfringens) activities compared to that of trimethoprim and metronidazole; format: functional
Pasteurella multocida = test: Antibacterial (Pasteurella multocides ATCC 6587) activity compared to trimethoprim.; format: functional
How it was run: (§1)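 Each MIC is divided by the MIC of trimethoprim run alongside. Serial dilutions were normally 0.1, 0.3, 1, 3, 10, etc., and occasionally 1, 5 and 10. For E. coli the value is the average over six strains.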

Clostridioides difficile = test: Ratio of antibacterial (Clostridium difficile) activities compared to that of trimethoprim and metronidazole; format: functional
Escherichia coli = test: Antibacterial (Escherichia coli) activity compared to trimethoprim.; format: functional; how it was run: as §1
Dihydrofolate reductase = biological target: T1, Dihydrofolate reductase (Rattus norvegicus, UniProt Q920D2); test: In vitro inhibition of rat liver dihydrofolate reductase.; settings: read-out: I50
T1 sequence (Q920D2 whole entry): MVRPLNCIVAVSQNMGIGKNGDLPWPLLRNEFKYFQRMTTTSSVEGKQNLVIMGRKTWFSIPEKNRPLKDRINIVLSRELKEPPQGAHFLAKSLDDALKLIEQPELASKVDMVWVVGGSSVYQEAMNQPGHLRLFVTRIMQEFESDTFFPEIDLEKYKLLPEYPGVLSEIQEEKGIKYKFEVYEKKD

Staphylococcus aureus = test: Antibacterial (Staphylococcus aureus CN491) activity compared to trimethoprim.; format: functional; how it was run: as §1
Klebsiella pneumoniae = test: Antibacterial (Klebsiella pneumoniae CN3632) activity compared to trimethoprim.; format: functional; how it was run: as §1
Serratia marcescens = test: Antibacterial (Serratia marcescens CN2398) activity compared to trimethoprim.; format: functional; how it was run: as §1
Shigella flexneri = test: Antibacterial (Shigella flexneri CN6007) activity compared to trimethoprim.; format: functional; how it was run: as §1
Proteus vulgaris = test: Antibacterial (Proteus vulgaris CN329) activity compared to trimethoprim.; format: functional; how it was run: as §1
[1] = Antibacterial (Salmonella typhi CN512) activity compared to trimethoprim.; format: functional, salmonella typhosa
Klebsiella aerogenes = test: Antibacterial (Enterobacter aerogenes 2201/86) activity compared to trimethoprim.; format: functional; how it was run: as §1
[2] = system: Mycolicibacterium smegmatis; test: Antibacterial (Mycobacterium smegmatis S3254) activity compared to trimethoprim.; format: functional; how it was run: as §1
Fusobacterium nucleatum = test: Ratio of antibacterial (Fusobacterium nucleatum) activities compared to that of trimethoprim and metronidazole; format: functional
Streptococcus pyogenes = test: Antibacterial ([…] CN10) activity compared to trimethoprim.; format: functional; how it was run: as §1
[3] = system: Bacteroides thetaiotaomicron; test: Ratio of antibacterial (Bacteroides thetaiotaomicron) activities compared to that of trimethoprim and metronidazole; format: functional
Phocaeicola vulgatus = test: Ratio of antibacterial (Bacteroides vulgatus) activities compared to that of trimethoprim and metronidazole; format: functional

With C=CCc1cc(Cc2cnc(N)nc2N)ccc1O the MIC (Clostridium perfringens) was over 25 µg/mL, the MIC (Pasteurella multocida) was 10 µg/mL (≈ 39 µM) and the MIC (Clostridioides difficile) was 25 µg/mL. The MIC (Escherichia coli) was 16 µg/mL (≈ 62.4 µM), the IC50 (Dihydrofolate reductase) was 94.5 µM and the MIC (Staphylococcus aureus) was 10 µg/mL (≈ 39 µM). The MIC (Klebsiella pneumoniae) was 20 µg/mL (≈ 78 µM), the MIC (Serratia marcescens) was 20 µg/mL (≈ 78 µM) and the MIC (Shigella flexneri) was 10 µg/mL (≈ 39 µM). The MIC (Proteus vulgaris) was 50 µg/mL (≈ 195 µM), the MIC [1] was 100 µg/mL (≈ 390 µM) and the MIC (Klebsiella aerogenes) was 10 µg/mL (≈ 39 µM). It also gave an MIC [2] of 5 µg/mL (≈ 19.5 µM), an MIC (Fusobacterium nucleatum) of 0.8 µg/mL and an MIC (Streptococcus pyogenes) of 2 µg/mL (≈ 7.8 µM).
With CCCOc1cc(Cc2cnc(N)nc2N)cc(OC)c1OC the MIC (Pasteurella multocida) was 3 µg/mL (≈ 9.42 µM), the MIC (Escherichia coli) was 6 µg/mL (≈ 18.8 µM) and the IC50 (Dihydrofolate reductase) was 94.5 µM. For the same molecule, the MIC (Staphylococcus aureus) was 0.3 µg/mL (≈ 0.942 µM), the MIC (Klebsiella pneumoniae) was 10 µg/mL (≈ 31.4 µM) and the MIC (Serratia marcescens) was 3 µg/mL (≈ 9.42 µM). It also gave an MIC (Shigella flexneri) of 10 µg/mL (≈ 31.4 µM), an MIC (Proteus vulgaris) of 3 µg/mL (≈ 9.42 µM) and an MIC [1] of 10 µg/mL (≈ 31.4 µM). For the same molecule, the MIC (Klebsiella aerogenes) was 3 µg/mL (≈ 9.42 µM), the MIC [2] was 3 µg/mL (≈ 9.42 µM) and the MIC (Streptococcus pyogenes) was 0.3 µg/mL (≈ 0.942 µM).
For CCCc1cc(Cc2cnc(N)nc2N)cc(OC)c1OC, the MIC (Clostridium perfringens) was over 25 µg/mL, the MIC (Pasteurella multocida) was 10 µg/mL (≈ 33.1 µM) and the MIC (Clostridioides difficile) was over 25 µg/mL. For the same molecule, the MIC (Escherichia coli) was 6 µg/mL (≈ 19.8 µM), the IC50 (Dihydrofolate reductase) was 37 µM and the MIC (Staphylococcus aureus) was 0.1 µg/mL (≈ 0.331 µM). The MIC (Klebsiella pneumoniae) was 10 µg/mL (≈ 33.1 µM), the MIC [3] was 1.6 µg/mL and the MIC (Serratia marcescens) was 3 µg/mL (≈ 9.92 µM). It also gave an MIC (Shigella flexneri) of 10 µg/mL (≈ 33.1 µM), an MIC (Proteus vulgaris) of 10 µg/mL (≈ 33.1 µM) and an MIC [1] of 3 µg/mL (≈ 9.92 µM). It also gave an MIC (Klebsiella aerogenes) of 10 µg/mL (≈ 33.1 µM), an MIC [2] of 3 µg/mL (≈ 9.92 µM) and an MIC (Fusobacterium nucleatum) of 0.4 µg/mL. For the same molecule, the MIC (Phocaeicola vulgatus) was 1.6 µg/mL and the MIC (Streptococcus pyogenes) was 0.1 µg/mL (≈ 0.331 µM).
C=CCOc1ccc(Cc2cnc(N)nc2N)cc1 showed an MIC (Pasteurella multocida) of 100 µg/mL (≈ 390 µM), an MIC (Escherichia coli) of 72 µg/mL (≈ 281 µM) and an IC50 (Dihydrofolate reductase) of 320 µM. For the same molecule, the MIC (Staphylococcus aureus) was 100 µg/mL (≈ 390 µM), the MIC (Klebsiella pneumoniae) was 100 µg/mL (≈ 390 µM) and the MIC (Serratia marcescens) was over 20 µg/mL. The MIC (Shigella flexneri) was 100 µg/mL (≈ 390 µM), the MIC (Proteus vulgaris) was over 100 µg/mL and the MIC [1] was 100 µg/mL (≈ 390 µM). The MIC (Klebsiella aerogenes) was 10 µg/mL (≈ 39 µM), the MIC [2] was 50 µg/mL (≈ 195 µM) and the MIC (Streptococcus pyogenes) was 10 µg/mL (≈ 39 µM).
